In the library only some 3.7% were active in any assay of this set; here they are far more common.
UPR XBP1 act – activators of adaptive XBP1 UPR arm, primary screen, cell-based, CHO-XBP1 luciferase reporter, luminescence, uHTS; activation, % at 20 µM; IRE1-XBP1 UPR activation; percent of tunicamycin response, DMSO as zero; hit rate 0.33% among 330,000;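 active means versus positive control, 20 µM dose yields 30% or more activation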;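 further: 100% = tunicamycin at 10 µg/mL and 0% = DMSO only wells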
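Material: CHO cell line with stable XBP1 luciferase reporter; buffer or medium: F12 medium containing 10% fetal bovine serum; compound: single point, 20 µM final compound, 1% DMSO; incubation: 6 h treatment, 37 °C; measured by: glow luminescence from Steady-Glo reagent; evaluation: activation, % of tunicamycin; control set: tunicamycin high, DMSO low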
UPR CHOP act – activators of apoptotic CHOP UPR arm, primary screen, cell-based, CHO-CHOP luciferase reporter, luminescence, uHTS. hit rate 0.34% among 330,000. AID 449763, 2010. activation, % at 10 µM. UPR activation; percent of tunicamycin response over DMSO baseline;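 active means at 10 µM dose, activation of 40% or more, normalized to positive control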;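 further: 100% = tunicamycin at 10 µg/mL and 0% = DMSO alone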
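Evaluation: % reporter activation, DMSO baseline versus tunicamycin full activation; System: CHO-CHOP luciferase reporter cell line; Input: 500 cells/well; Incubation: 6 h compound treatment, 37 °C; Measured by: Steady-Glo luciferase luminescence; Dosing: one dose, 10 µM in 0.5% DMSO; Buffer or medium: F12 medium, 10% FBS; Benchmarks: positive tunicamycin 10 µg/mL, negative DMSO alone.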
Mdm2 MdmX PPI – inhibitors of human Mdm2-MdmX association, primary screen, cell-based, luminescence, split luciferase, SaOS-2, uHTS; Protein Mdm4 (Homo sapiens) + E3 ubiquitin-protein ligase Mdm2 (Homo sapiens), …; SaOS-2 split-luciferase Mdm2/MdmX complementation; inhibition, % at 8 µM; hit rate 3% among 330,000;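 active means inhibition of at least 50% at 8 µM in the primary screen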
Dynein cargo inh – inhibitors of GR-EGFP nuclear translocation, primary screen, dynein cargo transport inhibitor project, imaging, high-content, 3617.4 mouse cells; z-score, hits read low; hit rate 0.47% among 220,000; test concentration mostly 20 µM; stimulated with dexamethasone, 1 µM; active compounds read low;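 active means plate z-score of nuclear minus cytoplasmic receptor signal below a set negative limit, without overly bright fluorescence or cell loss, cut at about -3.5 in these data, passing the limit was not always enough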;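 further: z-score of nuclear minus cytoplasmic ring GR-EGFP intensity difference per well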
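Buffer or medium: tet-free medium with charcoal-stripped serum / Also added: dexamethasone agonist, 1.0 µM final, for 30 min / Timing: induction 48 h, compound 1 h, agonist 30 min / Measured by: high-content fluorescence imaging after fixation / Read-out: nuclear-to-cytoplasmic GR-EGFP distribution per well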
B2AR ag – beta2AR agonists driving receptor internalization, primary screen, cell-based, FAP fluorogen, flow cytometry | Beta-2 adrenergic receptor (Homo sapiens), P07550 | hit rate 0.43% among 340,000 | Am2.2-beta2AR cells | response, % (no concentration beside the values) | AID 504454, 2011;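 active means response above a set limit, near 3 SD of response in nonfluorescent compounds, cut at about 42% in these data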
Mdm2 ligase inh – MDM2-luciferase reporter signal enhancers, primary screen, MDM2 E3 ligase inhibitor project, cell-based, luminescence, 1536-well; AID 1230, 2008; cell-based MDM2 ubiquitination luciferase reporter, 2 h; 0 = plate control, 100 = twice control, blank-subtracted; signal enhancement, % at 5 µM; E3 ubiquitin-protein ligase Mdm2 (Homo sapiens), Q00987; hit rate 0.11% among 210,000;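 active means signal enhancement of 30% or more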;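 further: luminescence tracks abundance of the self-degrading MDM2-luciferase fusion protein; higher signal means inhibition of MDM2 E3 ligase activity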
Target sequence (Q00987 whole entry, looked up, the tested form may be a part): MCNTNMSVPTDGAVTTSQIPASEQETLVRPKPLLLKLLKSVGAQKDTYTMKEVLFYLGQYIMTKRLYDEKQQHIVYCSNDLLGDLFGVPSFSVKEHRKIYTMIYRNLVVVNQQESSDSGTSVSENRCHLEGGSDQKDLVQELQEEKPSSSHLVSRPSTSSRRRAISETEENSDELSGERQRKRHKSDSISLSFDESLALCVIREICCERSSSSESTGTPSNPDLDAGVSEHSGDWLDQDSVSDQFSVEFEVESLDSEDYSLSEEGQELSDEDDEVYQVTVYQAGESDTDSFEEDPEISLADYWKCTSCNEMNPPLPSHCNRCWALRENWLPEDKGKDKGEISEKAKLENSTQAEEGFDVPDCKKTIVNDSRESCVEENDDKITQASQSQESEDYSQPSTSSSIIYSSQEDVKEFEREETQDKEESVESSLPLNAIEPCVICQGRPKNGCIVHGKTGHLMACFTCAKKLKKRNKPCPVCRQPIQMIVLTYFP
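system = mammalian cells stably expressing self-ubiquitinating, self-degrading MDM2 E3–luciferase fusion | quantity = 2000 cells per well seeded | incubation = 4 h cell settling then 2 h compound exposure, 37 °C | signal = SteadyLite luminescence, 15 min reagent step | benchmarks = plate control and blank wells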
Dynein confirm – dynein cargo transport inhibitors, GR-EGFP translocation, confirmation, imaging, high-content imaging, GR-EGFP cells; AID 463116, 2010; calls only at 20 µM; hit rate 69% among 1,000; 3617.4 GR-EGFP nuclear translocation imaging, dexamethasone-induced; shares compounds with Dynein cargo inh;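 active means inhibition of receptor movement into the nucleus at or above a set limit in both runs, with normal cell brightness and cell count; inconclusive means limit reached in only one run, brightness and count normal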;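 further: dexamethasone at 1 µM final in well for 30 min; nuclear minus cytoplasmic GR-EGFP mean intensity difference in channel 2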
UPR CHOP confirm – activators of apoptotic CHOP UPR arm, confirmation, cell-based, CHO-CHOP luciferase reporter, single concentration; shares compounds with UPR CHOP act; CHO-CHOP cells, CHOP-luciferase reporter luminescence; percent of tunicamycin response, DMSO as zero; activation, % at 10 µM; hit rate 64% among 1,000; AID 463112, 2010; in the data active means activation above about 33%;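 further: 0% = DMSO wells and 100% = tunicamycin 10 µg/mL wells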
XBP1 UPR conf – IRE1-XBP1 UPR arm activators, confirmation, cell-based, CHO-XBP1 luciferase reporter, luminescence, single concentration. shares compounds with UPR XBP1 act. activation, % at 20 µM. hit rate 63% among 1,000. AID 485299, 2010;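 active means reporter signal at least 30% of the positive control's activation in two or more of four replicate wells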;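 further: plate controls were DMSO negative control for no effect and tunicamycin 10 µg/mL positive control for full effect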
Mdm2 MdmX conf – Mdm2-MdmX complex disruptors, retested hits, confirmation, luminescence, single concentration; shares compounds with Mdm2 MdmX PPI; Mdm2-MdmX binding, luminescent assay; inhibition, % at 8 µM; hit rate 55% among 10,000; in the data active means inhibition above about 40%
Full FLuc ctr – full-length luciferase signal inhibition, confirmation, counter-screen for Mdm2/MdmX interaction inhibitor project, cell-based, single concentration, SaOS-2 | shares compounds with Mdm2 MdmX PPI | SaOS-2 full-length luciferase counterscreen, luminescence | inhibition, % at 8 µM | hit rate 77% among 6,200 | AID 504607, 2011;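 active means mean inhibition at 8 µM reaching about 37%, which flags the compound as non-specific, limit read from the data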;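 further: p53-null SaOS-2 cells with luciferase driven by a doxycycline-inducible promoter; compound on cells about two nights before reading with doxycycline added after day one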
* = called active by the depositor; i = inactive; ? = inconclusive; . = no result shown; + = active, no number.

SMILES	UPR XBP1 act	UPR CHOP act	Mdm2 MdmX PPI	Dynein cargo inh	B2AR ag	Mdm2 ligase inh	Dynein confirm	Mdm2 MdmX conf	Full FLuc ctr	others
CCN(CC)c1ccc2cc(-c3nc4ccccc4[nH]3)c(=O)oc2c1	45.4*	21.8	67.2*	-5.17*	-408.6	-33.8	+	47.0*	44.8*	XBP1 UPR conf=21.0
CCC(=O)Nc1ccc(C(=O)Cn2ncc(Cl)c(Cl)c2=O)cc1	0.2	63.3*	85.9*	-4.43*	8.7	-3.5	+	63.0*	43.4*	UPR CHOP confirm=74.5*
Cc1ccc(CNC(=O)Cn2c(=O)c3sccc3n(Cc3ccc([N+](=O)[O-])cc3)c2=O)cc1	0.2	2.3	0.8	0.0266	-5.1	.	.	.	.
CCN1CCN(Cc2c(O)ccc3c2O/C(=C\C=C\c2ccccc2)C3=O)CC1	-1.9	153.6*	95.8*	-4.91*	3.0	-16.7	+	59.3*	37.3*	UPR CHOP confirm=0.8
CC(C)CCNC(=O)CN(C(=O)CCC(=O)Nc1nccs1)C1CCCCC1	-2.4	0.5	9.7	.	0.4	.	.	.	.
CN1CCN(S(=O)(=O)c2ccc(Sc3nnnn3-c3ccccc3)c([N+](=O)[O-])c2)CC1	-8.5	25.4	88.0*	-3.5*	7.0	-3.8	+	77.3*	56.1*
COc1ccc(C2Nc3ccccc3NC3=C2C(=O)CC(C)(C)C3)cc1O (stereo unspecified)	-4.5	.	25.9	.	10.5	.	.	.	.	UPR CHOP confirm=-0.8
C=CCN1C(=O)C(=O)N(CC(=O)NCC(=O)Nc2ccc(F)c(F)c2F)C1=O	1.1	-2.3	7.6	.	-0.8	.	.	.	.
Cc1cc(=O)oc2cc(OCC(=O)Nc3nccs3)ccc12	-8.0	1.2	-4.5	.	-3.5	.	.	.	.
Cn1cc([N+](=O)[O-])c(C(=O)Nc2nc(-c3ccc(Cl)cc3)cs2)n1	4.6	15.6	93.9*	-3.92*	32.7	-9.0	+	90.5*	44.1*
Cc1ccc(NC(=O)CCl)cc1S(=O)(=O)N1CCCCCC1	-4.4	34.4	97.2*	-4.14*	-5.1	-3.8	+	26.1	.
COC(=O)CS(=O)(=O)c1nnc([C@H](Cc2ccccc2)NC(=O)OC(C)(C)C)o1	-11.2	-10.4	83.5*	-3.88*	15.6	4.7	+	56.2*	15.1
CCOC(=O)c1ccc(N=c2sc(C(=O)OC)cc(=O)n2Cc2ccco2)cc1	7.4	40.6*	54.5*	-6.34*	24.5	-5.5	+	1.9	.	UPR CHOP confirm=22.7
CC(CC(=O)OCC(=O)Nc1ccc2[nH]c(=O)[nH]c2c1)c1ccccc1 (stereo unspecified)	1.4	-1.3	-14.8	.	-2.9	.	.	.	.
O=C(CCl)c1ccc2c(c1)CCN2C(=O)C1CC1	-10.9	-9.2	79.6*	-4.81*	.	0.3	+	39.0	27.0
CCOc1ccc(Oc2ccc(NS(=O)(=O)c3cc(C(=O)O)ccc3Cl)cc2)cc1	-1.4	-0.9	13.9	.	1.1	.	.	.	.
COc1ccc(CN(CC(=O)NCc2ccco2)C(=O)CNS(=O)(=O)c2ccc(C)cc2)cc1	-1.7	-0.4	9.8	.	0.6	.	.	.	.
O=C(CCl)c1ccc2c(c1)CCN2C(=O)C1CCCCC1	-7.8	-7.0	96.6*	-5.68*	22.1	22.0	+	53.0*	79.2*
C=CCS(=O)(=O)c1nc2ccccc2s1	-10.0	31.7	62.5*	-5.43*	28.4	-14.4	i	38.5	42.2*
CC(C)(C)OC(=O)NCCc1nnc(S(=O)(=O)Cc2ccc(Cl)cc2Cl)o1	-5.9	2.4	76.8*	-6.28*	21.2	-2.7	?	59.0*	5.2
CCN(CC)S(=O)(=O)c1cc(NC(=O)Cn2ncc(Cl)c(Cl)c2=O)ccc1C	-3.3	94.9*	100.4*	-4.52*	46.0*	13.9	+	100.2*	50.1*	UPR CHOP confirm=67.1*
Cn1c(Sc2ccccc2Cl)c(C=O)c2ccccc21	3.5	-3.7	24.0	-0.202	-2.1	8.3	.	.	.
O=S(=O)(NN=C1CCCCCC1)c1ccccc1	-5.0	1.3	-2.2	.	4.0	.	.	.	.
Nn1cnnc1N/N=C/c1ccc(Cl)c([N+](=O)[O-])c1	2.5	-1.3	20.3	-0.396	-1.6	-7.2	.	.	.
CC(=O)c1ccc(Sc2nnnn2-c2ccccc2)c([N+](=O)[O-])c1	-2.4	1.4	84.9*	-4.27*	-14.6	-9.2	i	58.2*	30.1
Cc1cccc(CS(=O)(=O)c2nnc([C@H](Cc3ccccc3)NC(=O)OC(C)(C)C)o2)c1	-6.9	28.7	97.3*	-4.92*	61.2*	-3.8	i	56.3*	53.7*
CC(C)N(C(=O)COC(=O)c1ccccc1C(=O)c1ccc(Cl)c([N+](=O)[O-])c1)C(C)C	-1.9	0.3	82.0*	-3.63*	22.2	-8.6	i	23.4	.
O=[N+]([O-])c1ccc(S(=O)(=O)CC(CN2CCCCC2)N2CCCCC2)cc1 (stereo unspecified)	-10.6	18.6	100.3*	-4.06	13.5	-5.0	+	94.3*	51.2*
CCN(C(=O)COC(=O)CCc1ccccc1)c1ccccc1	-2.0	1.2	13.3	.	-7.8	.	.	.	.
